In PubChem BioAssay:
Inconclusive results are not listed.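 Rule for the calls, unless noted: active = cell viability at or below a set limit in both duplicate runs, the limit being the all-compound median minus 4 SD (cut at about 23% in these data, passing the limit was not always enough); inconclusive = no clear call, values can overlap the other calls; inactive = the rest.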

Tests used:
[1] = S. cerevisiae growth inhibition in permissive medium (OD615), pilot counter-assay for S. cerevisiae lifespan shortening project, permissive growth control (AID 705;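 active = growth inhibition above 25% in both replicates, a cutoff set 3 SD above the mean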); conditions: OD615, 24 h, at 10 µM, active compounds read high
How it was run: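 System – S. cerevisiae with engineered DeaD lifespan system · Buffer or medium – SC raffinose/galactose permissive medium · Schedule – cells pre-grown 4 h, then 24 h compound exposure, 30 °C humidified · Technique – culture turbidity as optical density at 615 nm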

[2] = S. cerevisiae growth inhibition in restrictive medium, OD615, pilot screen, restrictive growth control, yeast lifespan reduction project (AID 706;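 active = growth inhibition above a set limit, 3 SD over mean compound inhibition, in both replicates, cut at about 43% in these data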;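 note: modified DeaD lifespan yeast strain shifted to restrictive glucose medium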); conditions: OD615, 48 h, at 10 µM, active compounds read high
How it was run: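 Material: engineered S. cerevisiae DeaD strain / Medium: glucose-based CSMM-D restrictive medium / Compound: single dose of 10 µM compound final, 0.25% DMSO / Timing: 4 h pre-incubation, 48 h exposure at 30 °C / Technique: OD615 absorbance reading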

[3] = doxorubicin toxicity protection in MRP-1 cells – H69AR cells, CellTiter-Glo, duplicate, MRP-1 activator project, pilot screen (AID 807;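 active = viability increase at or above a cutoff of the median across tested compounds plus 3 SD, cut at about 8.5% in these data, passing the limit was not always enough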;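 note: compound pretreatment 18-22 h then 72 h combined with doxorubicin; 0% = doxorubicin alone and 100% = vehicle without doxorubicin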); conditions: H69AR viability with doxorubicin, CellTiter-Glo luminescence; at 10 µM; active compounds read high
[4] = viability of HCT116 without oncogenic beta-catenin – human colon tumor cells, pilot screen (AID 823); conditions: HCT116 beta-catenin knockout viability, CellTiter-Glo, 60 h; at 10 µM; active compounds read low;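 note: 0% = wells killed by 20 µM Hyamine and 100% = untreated DMSO cell wells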
[5] = viability of PTEN-null HCT116 cells – cell-based, HCT116 clonal line, CellTiter-Glo, pilot screen (AID 824;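 active = viability at or below 27.92% in each of two runs, the all-compound median minus 4 SD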;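 note: 0% = 20 µM Hyamine control and 100% = vehicle cell control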); conditions: HCT116 PTEN-deleted viability, 60 h, at 10 µM, active compounds read low
[6] = RAM pathway blockade in budding yeast – dse1pr::URA3 reporter, 5-FOA selection, pilot screen (AID 869;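 active = inhibition over a set limit, the all-compound mean plus 3 SD, in both replicate runs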;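 note: 0% = DMSO wells with no growth and 100% = 10 µM 1-NA-PP1 with full growth; RAM network block rescues cells from 5-FOA so hits raise OD615 growth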); conditions: S. cerevisiae dse1pr::URA3 5-FOA growth, OD615, 2 d; at 10 µM; active compounds read high; strain carries analog-sensitive mutant Cbk1 kinase
[7] = RAM signaling pathway blockade in yeast – S. cerevisiae, Pdr1DBD-CYC8 efflux-inhibited sensitized strain, primary screen (AID 1298;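 active = RAM network inhibition above 8.4% in each of two replicates, 3 SD over the compound average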;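 note: 0% = DMSO untreated cells without growth and 100% = 10 µM 1-NA-PP1 full growth; higher means more yeast growth rescued from 5-FOA killing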); conditions: S. cerevisiae cbk1-as DSE1-URA3 strain, 5-FOA growth OD615, 2 d; at 50 µM; active compounds read high

CC(=O)c1c(NCc2ccccc2)nc(=O)n(-c2ccccc2)c1C
inactive: growth inhibition [1] -4.12% | growth inhibition [2] 4.42% | viability increase [3] -1.28% | viability [4] 94.7% | viability [5] 97% | inhibition [6] 1.98% | RAM network inhibition [7] 4.07%

COc1ccc(-c2nc(CNS(=O)(=O)c3cc(OC)ccc3OC)cs2)cc1
inactive: growth inhibition [1] 2.43% | growth inhibition [2] 5.36% | viability increase [3] -1.76% | viability [4] 92% | viability [5] 89.7% | inhibition [6] 0.53% | RAM network inhibition [7] 5.82%

CCCCCCC1C(C#N)=C(N)OC2=C1C(=O)CCC2 (stereo unspecified)
inactive: growth inhibition [1] -12% | growth inhibition [2] -14.4% | viability increase [3] -2.64% | viability [4] 101% | viability [5] 92% | inhibition [6] 3.6% | RAM network inhibition [7] 4.66%

CCOC(=O)C1=C(C)Nc2nc(C)nn2C1c1ccc(OC)c(OC)c1 (stereo unspecified)
inactive: growth inhibition [1] -6.55% | growth inhibition [2] -3.96% | viability increase [3] -3.45% | viability [4] 99.5% | viability [5] 102% | inhibition [6] 0.77% | RAM network inhibition [7] 0.06%

CCSC1=C(C#N)C(c2ccccc2C)CC(=O)N1 (stereo unspecified)
inactive: growth inhibition [1] -9.12% | growth inhibition [2] -23.4% | viability increase [3] -2.22% | viability [4] 92.5% | viability [5] 87.7% | inhibition [6] 1.98% | RAM network inhibition [7] 4.78%

CC(=O)N1CCc2c(sc(NC(=O)c3ccc4c(c3)OCCO4)c2C#N)C1
inactive: growth inhibition [1] -0.37% | growth inhibition [2] -8.73% | viability increase [3] -6.36% | viability [4] 35% | viability [5] 35.4% | inhibition [6] 2.62% | RAM network inhibition [7] 4.02%

Cn1c(Cn2c(=O)sc3ccccc32)nnc1SCc1cccnc1
inactive: growth inhibition [1] -3.75% | growth inhibition [2] 2.86% | viability increase [3] -1.44% | viability [4] 96.6% | viability [5] 97.1% | inhibition [6] 1.83% | RAM network inhibition [7] 5.33%

COC(=O)c1cc(OC)c(OC)cc1-n1cnc2cc(OC)c(OC)cc2c1=O
inactive: growth inhibition [1] -8.81% | growth inhibition [2] -0.615% | viability increase [3] -0.58% | viability [4] 97.4% | viability [5] 105% | inhibition [6] 0.665% | RAM network inhibition [7] 0.92%

O=C1Nc2ccc(S(=O)(=O)N3CCCC3C(=O)O)c3cccc1c23 (stereo unspecified)
inactive: growth inhibition [1] 1.8% | growth inhibition [2] -5.75% | viability increase [3] -2.22% | viability [4] 92.8% | viability [5] 96.8% | inhibition [6] 0.57% | RAM network inhibition [7] 0.21%

CCC(C)NC(=O)C1CCC(=O)N(c2ccc3c(c2)OCO3)C1c1ccc(OC)cc1 (stereo unspecified)
inactive: growth inhibition [1] 0.49% | growth inhibition [2] -0.06% | viability increase [3] -1.78% | viability [4] 103% | viability [5] 100% | inhibition [6] 1.02% | RAM network inhibition [7] 4.2%

COc1ccc(N2C(=O)C3CCCN3C2c2ccccc2)cc1 (stereo unspecified)
inactive: growth inhibition [1] 4.01% | growth inhibition [2] -9.51% | viability increase [3] -0.65% | viability [4] 102% | viability [5] 101% | inhibition [6] 1.87% | RAM network inhibition [7] -0.32%

O=C1C2CCCN2C(c2ccc(F)c(F)c2)N1c1cccc(Cl)c1 (stereo unspecified)
inactive: growth inhibition [1] 3.17% | growth inhibition [2] -1.67% | viability increase [3] -0.86% | viability [4] 101% | viability [5] 100% | inhibition [6] 0.745% | RAM network inhibition [7] 5.42%

COc1ccccc1N1CCN(C(=O)c2ccc(Br)s2)CC1
inactive: growth inhibition [1] -10.4% | growth inhibition [2] -6.29% | viability increase [3] -1.58% | viability [4] 87% | viability [5] 91.1% | inhibition [6] 1.69% | RAM network inhibition [7] 6.83%

CC(C)CC1(C(=O)O)NC(c2ccccc2O)C2C(=O)N(C(C)C)C(=O)C21 (stereo unspecified)
inactive: growth inhibition [1] 3.45% | growth inhibition [2] 3.48% | viability increase [3] -0.07% | viability [4] 102% | viability [5] 99.3% | inhibition [6] 1.27% | RAM network inhibition [7] 3.59%

COCC(C)NC(=O)c1ccc(N(C)C)cc1 (stereo unspecified)
inactive: growth inhibition [1] 2.19% | growth inhibition [2] 8.57% | viability increase [3] 2.2% | viability [4] 104% | viability [5] 94.5% | inhibition [6] 2.1% | RAM network inhibition [7] 0.51%

Cc1ccc2nc(NC(=O)CCNS(=O)(=O)c3cccs3)sc2c1
inactive: growth inhibition [1] -5.57% | growth inhibition [2] -7.59% | viability increase [3] 3.2% | viability [4] 87% | viability [5] 71.7% | inhibition [6] 0.45% | RAM network inhibition [7] 3.7%

Cc1ccc(S(=O)(=O)c2nc(S(C)(=O)=O)sc2N(C)C)cc1
inactive: growth inhibition [1] 0.44% | growth inhibition [2] -4.42% | viability increase [3] -5.6% | viability [4] 86% | viability [5] 86.9% | inhibition [6] 0.565% | RAM network inhibition [7] 2.51%

CCCC1(C(=O)O)NC(c2cccc(OC)c2O)C2C(=O)N(c3ccccc3)C(=O)C21 (stereo unspecified)
inactive: growth inhibition [1] -0.085% | growth inhibition [2] -4.29% | viability increase [3] -0.36% | viability [4] 96.4% | viability [5] 97.4% | inhibition [6] 0.49% | RAM network inhibition [7] -0.78%

O=c1cc(-c2ccccc2Cl)c2c([nH]1)CCC2
inactive: growth inhibition [1] -9.7% | growth inhibition [2] 0.91% | viability increase [3] -2.8% | viability [4] 94.5% | viability [5] 87.2% | inhibition [6] 1.71% | RAM network inhibition [7] 0.26%

CCN(CC)c1ccc(NC(=O)CN2C(=O)CSc3ncccc32)c(C)c1
inactive: growth inhibition [1] 1.52% | growth inhibition [2] -5.94% | viability increase [3] 0.51% | viability [4] 45.2% | viability [5] 66% | inhibition [6] 1.34% | RAM network inhibition [7] 6.12%

COc1ccc(CN=CC2=C(O)CNC2=O)cc1OC
inactive: growth inhibition [1] -12% | growth inhibition [2] -8.51% | viability increase [3] -0.57% | viability [4] 99.8% | viability [5] 103% | inhibition [6] 1.47% | RAM network inhibition [7] 5.81%

CCOC(=O)N1CCC(N2CC34C=CC(O3)C(C(=O)Nc3ccc(C(C)C)cc3)C4C2=O)CC1 (stereo unspecified)
inactive: growth inhibition [1] 2.48% | growth inhibition [2] -7.2% | viability increase [3] 3.15% | viability [4] 102% | viability [5] 99.6% | inhibition [6] 0.27% | RAM network inhibition [7] -0.37%

CCOc1ccccc1NC(=O)CN1C(=O)COc2ccc(Cl)cc21
inactive: growth inhibition [1] -16.8% | growth inhibition [2] -11.8% | viability increase [3] -1.27% | viability [4] 91.7% | viability [5] 84.2% | inhibition [6] 4.02% | RAM network inhibition [7] 5.69%

COc1cc(NC(=O)Cc2ccccc2)cc(OC)c1
inactive: growth inhibition [1] -1.66% | growth inhibition [2] -4.67% | viability increase [3] -2.51% | viability [4] 107% | viability [5] 96.7% | inhibition [6] 1.11% | RAM network inhibition [7] 0.25%

COc1ccc(N2CCN(C(=O)c3ccc4c(c3)OCO4)CC2)cc1
inactive: growth inhibition [1] -2.83% | growth inhibition [2] 14.7% | viability increase [3] -0.77% | viability [4] 97.8% | viability [5] 100% | inhibition [6] 2.04% | RAM network inhibition [7] 0.86%

CCCN1C(=O)c2cc(C(=O)NCCc3cccc(C)c3)ccc2C1O (stereo unspecified)
inactive: growth inhibition [1] -2.76% | growth inhibition [2] 1.97% | viability increase [3] -3.1% | viability [4] 104% | viability [5] 104% | inhibition [6] 0.08% | RAM network inhibition [7] 1.65%

O=S(=O)(NCc1ccc2c(c1)OCO2)c1cnc[nH]1
inactive: growth inhibition [1] -5.07% | growth inhibition [2] 0.305% | viability increase [3] 1.17% | viability [4] 107% | viability [5] 106% | inhibition [6] 0.885% | RAM network inhibition [7] 0.72%

O=C(CN1CCOc2ccccc21)N1CCCC1
inactive: growth inhibition [1] -21.1% | growth inhibition [2] -8.8% | viability increase [3] -5.56% | viability [4] 100% | viability [5] 90.5% | inhibition [6] 0.98% | RAM network inhibition [7] 1.32%

O=c1c2ccccc2ncn1-c1ccc2c(c1)OCCO2
inactive: growth inhibition [1] -2.29% | growth inhibition [2] -19.6% | viability increase [3] -0.34% | viability [4] 101% | viability [5] 94% | inhibition [6] 0.6% | RAM network inhibition [7] 0.78%

O=C(CCN1CCN(CCO)CC1)Nc1ccc(F)c(F)c1
inactive: growth inhibition [1] -1.65% | growth inhibition [2] -3.58% | viability increase [3] -2.29% | viability [4] 104% | viability [5] 101% | inhibition [6] 0.265% | RAM network inhibition [7] 2.01%

CCOC(=O)C1CCCN(c2c(NCCCN3CCCC(C)C3)c(=O)c2=O)C1 (stereo unspecified)
inactive: growth inhibition [1] 3.9% | growth inhibition [2] 3.15% | viability increase [3] -0.04% | viability [4] 99.1% | viability [5] 94.4% | inhibition [6] 2.96% | RAM network inhibition [7] -0.87%

Cc1nn(Cc2nc(-c3cccs3)no2)c(C)c1Br
inactive: growth inhibition [1] 0.735% | growth inhibition [2] 12% | viability increase [3] -1.13% | viability [4] 103% | viability [5] 101% | inhibition [6] 1.93% | RAM network inhibition [7] 3.61%

O=S1(=O)N=C(Nc2ccc(O)c(CN3CCCCC3)c2)c2ccccc21
inactive: growth inhibition [1] 5.56% | growth inhibition [2] -0.14% | viability increase [3] -3.07% | viability [4] 90.8% | viability [5] 97.1% | inhibition [6] 2.89% | RAM network inhibition [7] 6.37%
